From ChEMBL document CHEMBL5678799 (Biochem J, 2009)
Active and inactive are the calls of the source. No cut-off for these calls is given here.

Key:
[1] = target: Mitogen-activated protein kinase 8 (Homo sapiens) (UniProt P45983); assay: Inhibition of recombinant human His6-tagged JNK1alpha1 (1 to 384 residues) expressed in baculovirus infected Sf21 cells assessed as remaining activity at 10 uM using ATF2 as substrate incubated for 30 mins in presence of [gamma-33P]ATP by filter binding method relative to control
In short: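 Robotic radiometric panel assay, 30 min at room temperature (21 °C), with 10 mM magnesium acetate. […] Compound at 1 or 10 µM. Residual activity expressed relative to compound-free control; triplicate average ± S.D.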

mTORC1 (Homo sapiens) = mTORC1 (Homo sapiens) (UniProt P42345+Q8N122+Q9BVC4); settings: HEK293, dose 100-300 nM, time 30.0 min
mTORC2 (Homo sapiens) [2] = target: T1, mTORC2 (Homo sapiens) (UniProt P42345+Q6R327+Q9BVC4+Q9BPZ7); settings: HEK293, dose 30-1000 nM, time 30.0 min
[3] = target: Ribosomal protein S6 kinase alpha-3 (Homo sapiens) (UniProt P51812); assay: Inhibition of recombinant human N-terminal His6-tagged RSK2 (2 to 740 residues) expressed in baculovirus infected Sf21 cells assessed as remaining activity at 10 uM using KKLNRTLSVA as substrate incubated for 30 mins in presence of [gamma-33P]ATP by filter binding method relative to control
In short: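 Assays ran 30 min at 21 °C, robotically and in the linear range. Remaining activity is given relative to incubations lacking compound, as the average of triplicate determinations ± S.D.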

[4] = target: Eukaryotic elongation factor 2 kinase (Homo sapiens) (UniProt O00418); assay: Inhibition of recombinant human N-terminal GST-tagged EF2K (2 to 725 residues) expressed in Escherichia coli assessed as remaining activity at 10 uM using RKKFGESKTKTKEFL as substrate incubated for 30 mins in presence of [gamma-33P]ATP by filter binding method relative to control
In short: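 Kinase panel run robotically at 21 °C for 30 min, linear in time and enzyme. […] Compound tested at 1 or 10 µM. Activity given as percentage of incubations without compound, mean of triplicates ± S.D.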

[5] = target: Dual specificity tyrosine-phosphorylation-regulated kinase 3 (Homo sapiens) (UniProt O43781); assay: Inhibition of recombinant human N-terminal GST-tagged DYRK3 (1 to 588 residues) expressed in Escherichia coli assessed as remaining activity at 1 uM using KKISGRLSPIMTEQ as substrate incubated for 30 mins in presence of [gamma-33P]ATP by filter binding method relative to control
In short: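 Radiometric kinase panel run robotically at 21 °C for 30 min, linear in time and enzyme. […] Activity expressed as percentage of control without inhibitor; triplicate determinations.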

[6] = target: Dual specificity tyrosine-phosphorylation-regulated kinase 1A (Homo sapiens) (UniProt Q13627); assay: Inhibition of recombinant human N-terminal GST-tagged DYRK1A (1 to 502 residues) expressed in Escherichia coli assessed as remaining activity at 10 uM using KKISGRLSPIMTEQ as substrate incubated for 30 mins in presence of [gamma-33P]ATP by filter binding method relative to control
In short: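 Run robotically for 30 min at 21 °C under linear conditions. Compound at 1 or 10 µM. Percentage activity remaining versus control without compound, triplicate mean ± S.D.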

[7] = target: Fibroblast growth factor receptor 1 (Homo sapiens) (UniProt P11362); assay: Inhibition of recombinant human N-terminal His6-tagged FGFR1 (400 to 820 residues) expressed in baculovirus infected Sf21 cells assessed as remaining activity at 1 uM using Poly(Glu,Tyr) as substrate incubated for 30 mins in presence of [gamma-33P]ATP by filter binding method relative to control
In short: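 Panel assays were run for 30 min at 21 °C, within the linear range for time and enzyme. […] Results are percent activity remaining relative to compound-free control, averaged from triplicate ± S.D.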

mTORC2 (Homo sapiens) [8] = target: T1, mTORC2 (Homo sapiens); settings: HEK293, dose 30-1000 nM, time 30.0 min; remark: listed apart in the source
mTORC2 (Homo sapiens) [9] = target: T1, mTORC2 (Homo sapiens); settings: HEK293, dose 30-1000 nM, time 30.0 min; remark: listed apart in the source
[10] = target: Serine/threonine-protein kinase PLK1 (Homo sapiens) (UniProt P53350); assay: Inhibition of recombinant human N-terminal His6-tagged PLK1 (1 to 603 residues) expressed in baculovirus infected Sf21 cells assessed as remaining activity at 10 uM using ISDELMDATFADQEAKKK as substrate incubated for 30 mins in presence of [gamma-33P]ATP by filter binding method relative to control
In short: (§1)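 Radiometric panel assay run robotically at 21 °C for 30 min, linear in time and enzyme. […] Activity is expressed as percentage of the compound-omitted control, averaged from triplicates ± S.D.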

[11] = system: Ribosomal protein S6 kinase beta-1 (Homo sapiens), P23443 [T412E]; assay: Inhibition of recombinant human His6-tagged S6K1 T412E mutant (1 to 421 residues) expressed in baculovirus infected Sf21 cells assessed as remaining activity at 10 uM using KKRNRTLTV as substrate incubated for 30 mins in presence of [gamma-33P]ATP by filter binding method relative to control
In short: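 Incubations ran robotically for 30 min at room temperature (21 °C) under linear conditions. Results are percent activity remaining versus controls without compound, as the mean of triplicates ± S.D.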

[12] = target: MAP kinase-interacting serine/threonine-protein kinase 1 (Homo sapiens) (UniProt Q9BUB5); assay: Inhibition of recombinant human N-terminal GST-tagged C-terminal His6-tagged MNK1 (2 to 424 residues) expressed in Escherichia coli assessed as remaining activity at 1 uM using eIF4E as substrate incubated for 30 mins in presence of [gamma-33P]ATP by filter binding method relative to control
[13] = target: Tyrosine-protein kinase Yes (Homo sapiens) (UniProt P07947); assay: Inhibition of recombinant human N-terminal His6-tagged YES1 (1 to 543 residues) expressed in baculovirus infected Sf21 cells assessed as remaining activity at 10 uM using Poly(Glu,Tyr) as substrate incubated for 30 mins in presence of [gamma-33P]ATP by filter binding assay relative to control; in short: as §1
[14] = target: Inhibitor of nuclear factor kappa-B kinase subunit epsilon (Homo sapiens) (UniProt Q14164); assay: Inhibition of recombinant human N-terminal GST-tagged IKKepsilon (1 to 716 residues) expressed in baculovirus infected Sf21 cells assessed as remaining activity at 10 uM using MBP as substrate incubated for 30 mins in presence of [gamma-33P]ATP by filter binding method relative to control
In short: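 Incubation was 30 min at room temperature (21 °C) under conditions linear with time and enzyme amount. Activity is reported as percent of control lacking compound, triplicate mean ± S.D.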

[15] = target: Proto-oncogene tyrosine-protein kinase Src (Homo sapiens) (UniProt P12931); assay: Inhibition of recombinant human N-terminal His6-tagged SRC (1 to 536 residues) expressed in baculovirus infected Sf21 cells assessed as remaining activity at 10 uM using KVEKIGEGTYGVVYK as substrate incubated for 30 mins in presence of [gamma-33P]ATP by filter binding assay relative to control
Sequence of Proto-oncogene tyrosine-protein kinase Src (Homo sapiens) (P12931 2-536 limits assumed): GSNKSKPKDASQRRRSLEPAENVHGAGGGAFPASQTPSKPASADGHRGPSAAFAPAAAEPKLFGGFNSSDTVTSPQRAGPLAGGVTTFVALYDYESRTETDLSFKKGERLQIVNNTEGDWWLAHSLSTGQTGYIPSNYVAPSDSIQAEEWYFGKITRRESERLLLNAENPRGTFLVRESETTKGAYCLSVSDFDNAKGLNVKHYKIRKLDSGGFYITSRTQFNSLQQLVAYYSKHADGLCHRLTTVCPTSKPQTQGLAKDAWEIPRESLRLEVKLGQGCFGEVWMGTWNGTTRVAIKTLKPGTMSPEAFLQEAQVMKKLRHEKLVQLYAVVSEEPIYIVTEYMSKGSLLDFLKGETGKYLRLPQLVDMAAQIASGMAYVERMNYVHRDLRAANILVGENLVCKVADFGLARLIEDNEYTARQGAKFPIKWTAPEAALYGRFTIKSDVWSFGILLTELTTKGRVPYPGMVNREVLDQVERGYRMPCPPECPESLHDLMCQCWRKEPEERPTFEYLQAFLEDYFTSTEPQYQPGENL

Sequence of Inhibitor of nuclear factor kappa-B kinase subunit epsilon (Homo sapiens) (Q14164 whole entry, the tested form may be a part): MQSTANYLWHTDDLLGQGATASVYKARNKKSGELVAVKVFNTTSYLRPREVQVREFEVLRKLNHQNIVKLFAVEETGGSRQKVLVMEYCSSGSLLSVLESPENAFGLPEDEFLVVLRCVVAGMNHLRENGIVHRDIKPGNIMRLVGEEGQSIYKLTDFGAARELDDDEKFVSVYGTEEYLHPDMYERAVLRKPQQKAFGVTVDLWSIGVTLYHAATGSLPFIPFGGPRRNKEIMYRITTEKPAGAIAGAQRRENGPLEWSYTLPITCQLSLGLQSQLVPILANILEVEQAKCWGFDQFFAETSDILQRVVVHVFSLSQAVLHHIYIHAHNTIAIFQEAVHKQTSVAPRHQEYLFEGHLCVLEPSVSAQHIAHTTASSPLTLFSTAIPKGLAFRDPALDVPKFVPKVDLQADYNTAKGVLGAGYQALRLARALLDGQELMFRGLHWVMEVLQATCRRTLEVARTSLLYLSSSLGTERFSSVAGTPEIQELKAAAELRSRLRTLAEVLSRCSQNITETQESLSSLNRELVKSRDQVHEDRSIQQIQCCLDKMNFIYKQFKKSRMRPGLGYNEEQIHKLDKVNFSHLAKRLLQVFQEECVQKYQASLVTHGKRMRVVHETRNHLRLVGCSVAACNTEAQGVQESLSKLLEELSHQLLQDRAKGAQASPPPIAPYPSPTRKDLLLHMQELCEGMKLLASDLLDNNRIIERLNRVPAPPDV
Sequence of Eukaryotic elongation factor 2 kinase (Homo sapiens) (O00418 whole entry, the tested form may be a part): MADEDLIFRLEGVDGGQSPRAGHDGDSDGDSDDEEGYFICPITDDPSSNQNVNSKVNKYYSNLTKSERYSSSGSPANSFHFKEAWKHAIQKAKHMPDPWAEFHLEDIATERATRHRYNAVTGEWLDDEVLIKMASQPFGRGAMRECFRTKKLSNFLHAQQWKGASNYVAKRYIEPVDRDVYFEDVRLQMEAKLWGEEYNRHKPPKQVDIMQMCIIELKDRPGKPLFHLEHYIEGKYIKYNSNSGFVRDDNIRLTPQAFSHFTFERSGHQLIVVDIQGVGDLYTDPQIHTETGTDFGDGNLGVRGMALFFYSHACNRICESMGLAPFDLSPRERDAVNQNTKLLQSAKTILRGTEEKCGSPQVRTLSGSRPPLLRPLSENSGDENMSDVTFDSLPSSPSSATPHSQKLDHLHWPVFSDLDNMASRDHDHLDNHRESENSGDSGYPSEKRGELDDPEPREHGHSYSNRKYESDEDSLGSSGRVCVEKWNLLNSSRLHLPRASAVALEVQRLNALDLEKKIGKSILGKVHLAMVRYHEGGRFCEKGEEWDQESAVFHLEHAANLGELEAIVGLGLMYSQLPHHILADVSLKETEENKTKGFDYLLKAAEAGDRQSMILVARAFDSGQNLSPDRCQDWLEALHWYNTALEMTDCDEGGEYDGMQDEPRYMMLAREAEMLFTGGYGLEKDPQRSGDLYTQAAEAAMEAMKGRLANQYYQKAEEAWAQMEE
Sequence of Mitogen-activated protein kinase 8 (Homo sapiens) (P45983 whole entry, the tested form may be a part): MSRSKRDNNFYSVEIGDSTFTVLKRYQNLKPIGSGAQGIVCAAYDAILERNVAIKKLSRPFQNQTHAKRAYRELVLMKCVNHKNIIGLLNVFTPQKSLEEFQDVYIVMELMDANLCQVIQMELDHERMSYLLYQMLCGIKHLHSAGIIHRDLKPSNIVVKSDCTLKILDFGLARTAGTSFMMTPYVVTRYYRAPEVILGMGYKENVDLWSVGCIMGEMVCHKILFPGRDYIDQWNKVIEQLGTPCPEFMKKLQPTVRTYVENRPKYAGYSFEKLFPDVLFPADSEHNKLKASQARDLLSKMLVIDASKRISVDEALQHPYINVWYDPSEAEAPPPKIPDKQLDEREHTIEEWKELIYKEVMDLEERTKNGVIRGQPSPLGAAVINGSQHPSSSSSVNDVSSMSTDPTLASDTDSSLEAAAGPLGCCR
Sequence of Dual specificity tyrosine-phosphorylation-regulated kinase 3 (Homo sapiens) (O43781 whole entry, the tested form may be a part): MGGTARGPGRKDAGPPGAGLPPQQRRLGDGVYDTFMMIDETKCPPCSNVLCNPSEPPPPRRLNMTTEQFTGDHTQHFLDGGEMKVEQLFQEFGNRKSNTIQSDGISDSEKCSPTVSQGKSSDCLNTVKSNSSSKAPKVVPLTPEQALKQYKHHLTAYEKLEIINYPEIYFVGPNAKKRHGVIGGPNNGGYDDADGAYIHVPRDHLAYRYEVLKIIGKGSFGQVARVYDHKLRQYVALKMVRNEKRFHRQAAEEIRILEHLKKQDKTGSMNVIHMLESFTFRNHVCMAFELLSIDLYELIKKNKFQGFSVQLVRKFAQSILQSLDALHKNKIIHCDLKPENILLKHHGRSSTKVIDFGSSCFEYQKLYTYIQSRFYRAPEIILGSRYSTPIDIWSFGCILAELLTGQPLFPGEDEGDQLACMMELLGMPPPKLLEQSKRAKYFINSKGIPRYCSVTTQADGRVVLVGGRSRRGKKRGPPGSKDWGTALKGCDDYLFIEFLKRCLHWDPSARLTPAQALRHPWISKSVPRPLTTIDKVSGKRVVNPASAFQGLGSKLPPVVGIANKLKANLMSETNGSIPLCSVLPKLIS
Sequence of Tyrosine-protein kinase Yes (Homo sapiens) (P07947 2-543 limits assumed): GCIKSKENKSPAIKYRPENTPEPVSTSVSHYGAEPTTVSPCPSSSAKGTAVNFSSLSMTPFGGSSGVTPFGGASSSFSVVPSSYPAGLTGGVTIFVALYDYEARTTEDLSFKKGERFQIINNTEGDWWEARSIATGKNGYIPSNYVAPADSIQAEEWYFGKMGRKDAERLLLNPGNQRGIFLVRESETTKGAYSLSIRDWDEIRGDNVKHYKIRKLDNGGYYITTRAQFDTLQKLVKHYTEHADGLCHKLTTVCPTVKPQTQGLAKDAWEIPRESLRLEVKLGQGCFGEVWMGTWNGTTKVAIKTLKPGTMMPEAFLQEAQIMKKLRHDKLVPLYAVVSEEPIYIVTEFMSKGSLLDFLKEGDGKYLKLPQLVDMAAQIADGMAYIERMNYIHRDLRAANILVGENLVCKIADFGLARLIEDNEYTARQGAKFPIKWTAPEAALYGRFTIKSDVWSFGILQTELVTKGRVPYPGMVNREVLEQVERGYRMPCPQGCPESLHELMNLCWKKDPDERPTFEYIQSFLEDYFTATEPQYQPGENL
Sequence of Serine/threonine-protein kinase PLK1 (Homo sapiens) (P53350 whole entry, the tested form may be a part): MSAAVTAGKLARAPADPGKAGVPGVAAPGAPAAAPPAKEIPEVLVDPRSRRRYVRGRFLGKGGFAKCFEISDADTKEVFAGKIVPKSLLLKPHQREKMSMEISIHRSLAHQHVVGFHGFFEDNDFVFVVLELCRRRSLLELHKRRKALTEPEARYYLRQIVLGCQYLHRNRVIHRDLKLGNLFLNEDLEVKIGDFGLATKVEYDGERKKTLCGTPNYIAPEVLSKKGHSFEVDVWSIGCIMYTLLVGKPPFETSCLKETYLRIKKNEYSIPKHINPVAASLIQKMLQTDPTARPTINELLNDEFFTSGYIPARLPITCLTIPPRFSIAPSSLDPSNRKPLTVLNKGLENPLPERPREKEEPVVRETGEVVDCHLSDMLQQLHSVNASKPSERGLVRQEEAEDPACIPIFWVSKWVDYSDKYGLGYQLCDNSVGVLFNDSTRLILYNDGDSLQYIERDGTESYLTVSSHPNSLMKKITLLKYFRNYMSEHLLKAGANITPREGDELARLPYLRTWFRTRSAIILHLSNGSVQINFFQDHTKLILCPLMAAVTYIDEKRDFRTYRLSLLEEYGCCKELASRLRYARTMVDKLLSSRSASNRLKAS
Sequence of Ribosomal protein S6 kinase beta-1 (Homo sapiens), P23443 [T412E] (P23443 whole entry T412E, looked up, the tested form may be a part): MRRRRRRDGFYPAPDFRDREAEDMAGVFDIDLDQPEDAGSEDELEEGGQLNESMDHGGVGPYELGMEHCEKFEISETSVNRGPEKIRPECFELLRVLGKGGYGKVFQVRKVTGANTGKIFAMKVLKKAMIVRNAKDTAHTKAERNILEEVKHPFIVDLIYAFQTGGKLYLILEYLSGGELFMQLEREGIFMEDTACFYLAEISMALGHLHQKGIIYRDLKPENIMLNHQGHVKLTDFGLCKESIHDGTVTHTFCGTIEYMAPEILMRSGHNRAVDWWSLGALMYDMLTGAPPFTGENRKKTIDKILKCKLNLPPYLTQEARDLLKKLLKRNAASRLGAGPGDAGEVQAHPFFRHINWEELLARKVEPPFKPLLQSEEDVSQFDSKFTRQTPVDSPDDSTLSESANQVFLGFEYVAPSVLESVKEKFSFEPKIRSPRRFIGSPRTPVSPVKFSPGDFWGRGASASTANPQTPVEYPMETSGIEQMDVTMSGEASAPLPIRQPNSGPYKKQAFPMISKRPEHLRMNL

**Q.** `COc1ccc(-c2ccc3c(N4CCOCC4)nc(N4C[C@@H](C)O[C@@H](C)C4)nc3n2)cc1CO` [Ku-0063794] was tested. Which Activity [1] did it give?
**A.** Its Activity is 93%.

**Q.** What about the inhibition (mTORC1 (Homo sapiens)) of the same molecule?
**A.** Its inhibition is 100%.

**Q.** What about the inhibition (mTORC2 (Homo sapiens) [2]) of the same molecule?
**A.** Its inhibition is “Dose-Dependent Effect”.

**Q.** What about the Activity [3] of the same molecule?
**A.** The Activity was 104%.

**Q.** What about the Activity [4] of the same molecule?
**A.** The Activity was 108%.

**Q.** And the Activity [5]?
**A.** The Activity was 88%.

**Q.** And the Activity [6]?
**A.** Its Activity is 80%.

**Q.** And the Activity [7]?
**A.** Its Activity is 102%.

**Q.** What about the inhibition (mTORC2 (Homo sapiens) [8]) of the same molecule?
**A.** Its inhibition is “Active”.

**Q.** And the inhibition (mTORC2 (Homo sapiens) [9])?
**A.** The inhibition was “Dose-Dependent Effect”.

**Q.** And the Activity [10]?
**A.** Its Activity is 94%.

**Q.** What about the Activity [11] of the same molecule?
**A.** Its Activity is 98%.

**Q.** What about the Activity [12] of the same molecule?
**A.** The Activity was 111%.

**Q.** What about the Activity [13] of the same molecule?
**A.** The Activity was 90%.

**Q.** And the Activity [14]?
**A.** The Activity was 100%.

**Q.** What about the Activity [15] of the same molecule?
**A.** The Activity was 86%.
